Compound activity as filed in PubChem BioAssay.
Many of the other results were omitted from the sample, so hits are more common in it than they were.
CHOP UPR activ: activators of apoptotic arm of unfolded protein response (CHOP); CHO-CHOP luciferase reporter, UPR activation, luminescence; percent of tunicamycin response over DMSO baseline; activation, % at 10 µM; 330,000 tested, 0.34% active;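 active = at 10 µM dose, activation of 40% or more, normalized to positive control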;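 note: 100% = tunicamycin at 10 µg/mL and 0% = DMSO alone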
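Assay system: CHO-CHOP cells, stable luciferase reporter of PERK-eIF2a-CHOP signalling / Buffer or medium: F12 plus 10% serum / Compound dosing: one dose, 10 µM in 0.5% DMSO / Times: 6 h compound treatment, 37 °C / Technique: luciferase luminescence / Read-out: % reporter activation, DMSO baseline versus tunicamycin full activation / Benchmarks: tunicamycin and DMSO controls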
UPR XBP1 act: activators of adaptive arm of unfolded protein response (XBP1); activation, % at 20 µM; AID 463104; 330,000 tested, 0.33% active; CHO-XBP1 luciferase reporter, IRE1-XBP1 UPR activation, luminescence; percent of tunicamycin response, DMSO as zero;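 active = versus positive control, 20 µM dose yields 30% or more activation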;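 note: 100% = tunicamycin at 10 µg/mL and 0% = DMSO only wells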
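Material – CHO cell line with stable XBP1 luciferase reporter · Buffer or medium – F12 plus 10% FBS · Compound – single point, 20 µM final compound, 1% DMSO · Schedule – 16-18 h cell attachment at 37 °C, then 6 h compound exposure · Signal – Steady-Glo luminescence read · Benchmarks – high control tunicamycin 10 µg/mL final, low control DMSO vehicle only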
CHOP inh: inhibitors of CHOP induction in ER stress response; 220,000 tested, 3.8% active; inhibition, % at 10 µM; CHO-K1 CHOP-promoter luciferase, tunicamycin-induced, 15-18 h; AID 2732;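 active = compounds that reduced the stress-induced luciferase reporter signal by more than about 70% of percent inhibition, limit read from the data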;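 note: 0% = tunicamycin plus vehicle and 100% = wells without tunicamycin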
Bfl-1 A1 inh: inhibitors of the anti-apoptotic protein A1, read as caspase activation. 330,000 tested, 0.066% active. MEF A1-2A-BIM cells, Caspase-Glo 3/7 luminescence, 3 h; percent of clofoctol response, vehicle zero. AID 2462. caspase activation, % (concentration not given with the values);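 active = over half of replicate activation scores above 10%, or exactly half above 10 with the replicate mean above 10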
Active calls of the source: *; . = not tested or not shown.

SMILES	CHOP UPR activ	UPR XBP1 act	CHOP inh	Bfl-1 A1 inh
Cc1ccc(S(=O)(=O)N2CCOCC2)cc1C(=O)NC1=NCCS1	1	3	.	2
COc1ccccc1NC(=O)C1CCCN(S(=O)(=O)c2ccc(-n3cnnn3)cc2)C1 (stereo not drawn)	1	-1	.	1
Cc1ccnc(NC(=O)c2cccc(S(=O)(=O)N3CCCc4ccccc43)c2)c1	3	-5	.	0
CN(C)c1ccc(/C=N\Nc2nc(-c3ccccc3)cc(=O)[nH]2)cc1	2	1	89*	0
Cc1sc(NC(=O)CN2CCOCC2)nc1-c1ccc2c(c1)CCN2S(=O)(=O)c1ccccc1	5	-5	72*	-1
O=C(NC1CCCCC1)C1CCCN1S(=O)(=O)c1ccc(F)cc1 (stereo not drawn)	1	-6	.	0
CCc1cc2c(-c3ccccc3)cc(=O)oc2cc1OC(=O)c1cccs1	-2	2	70*	1
CCCCCc1cc(=O)oc2c(C(CCN3CCCC(C)C3)c3ccc(OC)cc3)c(OC)cc(OC)c12 (stereo not drawn)	7	19	71*	1
CCN(C(=O)c1ccc2c(Cl)c3c(nc2c1)CCC3)c1ccc(C)c(C)c1	-2	-2	91*	.
O=C(NCC1OCCc2ccccc21)c1ccc(NC(=O)c2ccc(Cl)cc2Cl)cc1 (stereo not drawn)	1	11	98*	1
Cc1csc(NC(=O)C2CC(=O)N(c3ccc4c(c3)OCCO4)C2)n1 (stereo not drawn)	1	-1	.	0
CCCn1c(SCc2ccc(Cl)cc2)nc2c1c(=O)[nH]c(=O)n2C	1	19	82*	-2
c1ccc(Nc2cccc(Nc3ccccc3)c2)cc1	3	-1	74*	1
CC(NC(=O)CSc1nc2c(c(C(F)(F)F)n1)CCc1ccccc1-2)c1ccccc1 (stereo not drawn)	-2	-5	38	1
CN(CC(=O)Nc1cccc(F)c1)C(=O)c1cccnc1Sc1ccc(Cl)cc1	-1	0	.	0
CC1CCCCN1C(=O)Cn1c(=O)n(C2CCCCC2)c(=O)c2ccccc21 (stereo not drawn)	2	-4	82*	-1
NC(=O)C(c1ccc(Cl)cc1)c1ccc(Sc2ccc(Cl)cc2)nn1 (stereo not drawn)	-1	-3	83*	1
CCc1sc(-c2c(C#N)c(N)nc3c2CCCCCC3)cc1[N+](=O)[O-]	1	1	76*	0
CC(C)CSc1nc(N2CCOCC2)c2c(c1C#N)CC(C)(C)SC2	-1	-1	36	-1
O=C(Nc1cccc(-c2nc3cccnc3s2)c1)c1ccc(Cl)nc1	1	1	81*	-1
Fc1ccc(-c2cc(C(F)(F)F)nc(NCc3cccs3)n2)cc1	0	0	72*	1
CCCCOc1ccc(C(=O)NCCC(=O)NCCCC(=O)OCC)cc1	1	-1	18	2
Cc1cccc(C(=O)O[C@@H]2[C@H](Cc3ccccc3)NS(=O)(=O)[C@H]3C[C@@H]4C=C[C@]23O4)c1	4	2	.	0
Cc1ccc2cc3c(NC(=O)c4ccco4)nn(CC(C)C)c3nc2c1	-2	2	70*	0
Cc1nc2cc(-c3ccc(Cl)cc3)nn2c(C)c1CCC(=O)NCc1ccco1	0	-2	74*	0
SMILES	CHOP UPR activ	UPR XBP1 act	CHOP inh	Bfl-1 A1 inh
Cc1nn(Cc2c(Cl)cccc2Cl)c(Cl)c1/C=C/C(=O)OCC(=O)NCC(F)(F)F	-3	4	75*	0
CC(=O)Nc1cccc(NC(=O)CSc2ncc(-c3ccc(Cl)cc3)n2Cc2ccco2)c1	4	0	88*	-1
CCc1ccc2[nH]c(=O)c(CN(Cc3ccccc3)C(=O)Nc3ccccc3OC)cc2c1	1	5	73*	0
Cc1ccc(Cn2c(=O)n(CCC(=O)NCc3ccc4c(c3)OCO4)c(=O)c3ccccc32)cc1	2	0	95*	-1
CCc1ccc(NC(=O)c2ccc3c(c2)C(=O)N(CCOC)C3Nc2ccc(CC)cc2)cc1 (stereo not drawn)	28	30	94*	2
O=C(Nc1nc2ccccc2s1)Nc1ccc([N+](=O)[O-])cc1Cl	0	1	40	0
O=C(c1ccc(Cl)cc1Cl)c1ncc(C(F)(F)F)cc1Cl	1	1	68	1
CCCCn1c(=O)[nH]c(=O)c2c1nc(-c1ccc(-c3ccccc3)cc1)n2C	6	22	.	0
C=CCN1C(=O)/C(=C/c2ccc(OCC(=O)O)cc2)S/C1=N/c1nccs1	1	-2	17	0
CS(=O)(=O)Cc1ccc(C(=O)NNC(=O)c2cc(-c3ccccc3)n[nH]2)cc1	-1	-1	.	-1
O=C(Nc1ccc(F)cc1)c1nc[nH]c1C(=O)Nc1ccc([N+](=O)[O-])cc1	8	14	-39	1
CC(OC(=O)COc1cccc2c1OC(C)(C)C2)C(=O)Nc1ccc(S(N)(=O)=O)cc1 (stereo not drawn)	2	0	.	0
O=C(CC1NCCN(Cc2ccccc2)C1=O)Nc1ccccc1 (stereo not drawn)	0	2	-17	0
COc1ccc(-c2cn3cccnc3n2)cc1NC(=O)c1ccc(Br)o1	1	4	86*	0
COc1ccc(-c2cnnn2-c2ccc(NC(=O)c3ccc(S(=O)(=O)N4CCCCC4)cc3)cc2)cc1OC	1	19	78*	-1
O=c1oc2cc(O)ccc2cc1-c1nc2c(s1)CCc1ccccc1-2	.	.	83*	-1
COc1cc(S(=O)(=O)Nc2ccc(C)cc2)ccc1N=Cc1c(C)c(C#N)c(=O)n(C)c1O	0	13	74*	2
Cc1ccc2nc(-c3ccc(NC(=S)NC(=O)CC(C)C)cc3)sc2c1	6	8	96*	-1
O=C(Nc1nc(-c2cccc3ccccc23)cs1)c1ccc2c(c1)S(=O)(=O)c1ccccc1C2=O	34	25	85*	-2
COc1ccccc1C(=O)NNC(=O)C1CC=CCC1 (stereo not drawn)	3	1	.	1
NC(=O)CC(NC(=O)c1ccccc1)c1ccc(NCCc2ccc(F)cc2)c([N+](=O)[O-])c1 (stereo not drawn)	1	0	92*	0
O=C(COc1ccc(/C=N/NC(=O)c2ccncc2)cc1)Nc1cccc([N+](=O)[O-])c1	2	1	.	0
CCc1ccc(NC(=O)c2ccc(F)c(S(=O)(=O)NCC3COc4ccccc4O3)c2)cc1 (stereo not drawn)	3	2	78*	0
COc1ccccc1NC(=O)Cn1nnc(-c2ccccc2NC(=O)c2cccs2)n1	-2	-3	28	1
Cc1nn(C)c(C)c1S(=O)(=O)N(CC(=O)Nc1ccc2c(c1)OCO2)c1ccc(C(C)C)cc1	2	1	12	0
SMILES	CHOP UPR activ	UPR XBP1 act	CHOP inh	Bfl-1 A1 inh
Cc1nn(-c2ccccc2)c(N)c1C(c1ccc(C(C)C)cc1)c1c(C)nn(-c2ccccc2)c1N	-1	-2	85*	0
CC(C)NS(=O)(=O)c1ccc(OCC(=O)Nc2ccc3c(c2)OCO3)c(Cl)c1	-1	0	70*	0
C[C@H]1[C@@H](OC(=O)CCC(=O)O)O[C@@H]2OC3(C)CC[C@H]4[C@H](C)CC[C@@H]1[C@@]24OO3	.	.	.	-1
Cc1ccc(NC(=O)COc2ccc3oc4c(c3c2)CCCC4)nc1	-3	6	76*	1
Nn1c(SCC(=O)NCCCc2ccccc2)nnc1-c1cccnc1	0	-2	17	0
Cc1ccc(-c2csc(/C=C3\SC(C)C(=O)N3CC(=O)Nc3ccccc3F)n2)cc1 (stereo not drawn)	2	-1	93*	0
COc1ccccc1NC(=O)CSc1nnc(CC(=O)Nc2ccccc2F)n1C	1	-3	.	1
Cc1cc(C)cc(OCc2ccc(C(=O)O)o2)c1	-2	1	48	-5
Cc1cc(SCC(=O)NN)c2cc(Br)ccc2n1	2	-1	-2	1
